From PubChem
In the library only some 3.5% were active in any assay of this set; here they are far more common.
NF-kB expr up – compounds increasing NF-kB expression in human neuronal cells; NF-kB reporter expression; hits give high values; fold change at 12.5 µM; 190,000 tested, 1.6% active; AID 1239; in the data active = fold change above about 3.3
FLuc act counter – affects firefly luciferase, flagging false hits in luciferase stimulation screens. P08659. ATPlite luciferase biochemical, luminescence, 10 min; 0 = ATP-free wells, 1 = DMSO control. activation factor at 10 µM. 200,000 tested, under 10 active. AID 1027;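 active = luciferase activation factor, scaled between plate controls, of at least 2 with compound at 10 µM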
Target sequence (P08659 whole entry, looked up): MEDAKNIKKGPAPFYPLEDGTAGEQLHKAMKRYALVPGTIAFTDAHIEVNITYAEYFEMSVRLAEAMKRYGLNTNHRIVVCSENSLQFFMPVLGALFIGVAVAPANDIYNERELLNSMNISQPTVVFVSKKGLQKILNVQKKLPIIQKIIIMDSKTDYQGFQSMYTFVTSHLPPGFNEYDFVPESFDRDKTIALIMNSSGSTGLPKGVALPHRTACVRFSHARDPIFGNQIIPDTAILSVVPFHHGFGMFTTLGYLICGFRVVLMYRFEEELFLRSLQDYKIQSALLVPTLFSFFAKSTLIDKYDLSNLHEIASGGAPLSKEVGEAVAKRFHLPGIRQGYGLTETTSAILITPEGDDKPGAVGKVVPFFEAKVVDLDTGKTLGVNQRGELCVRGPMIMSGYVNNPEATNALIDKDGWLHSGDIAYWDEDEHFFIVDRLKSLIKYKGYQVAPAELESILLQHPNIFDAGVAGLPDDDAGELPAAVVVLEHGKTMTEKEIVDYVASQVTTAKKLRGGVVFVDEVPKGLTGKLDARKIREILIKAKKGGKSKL
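System: cell-free luciferase reagent; medium: PBS as buffer for the ATP substrate; doses: test compounds dosed from 2 mM stocks in 100% DMSO; incubation: 10 min, room temperature; measured by: luminescence from luciferase reaction; read-out: luciferase activation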
Pf gametocyte – inhibitors of late stage P. falciparum gametocyte viability | 150,000 tested, 0.065% active | inhibition, % at 10.9 µM | P. falciparum stage V gametocytes, ATP luminescence, 24 h;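 active = inhibition above the mean plus 3 SD of compounds within the control limits, set per campaign, cut at about 38% in these data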;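 also: 0% = DMSO wells and 100% = medium only without gametocytes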
FLuc inhib CS – Photinus pyralis luciferase inhibition counter-screen; inhibition, % at 10 µM; 200,000 tested, 1.5% active; ATPLite firefly luciferase biochemical luminescence, 10 min;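 active = inhibition above about 50% when tested at 10 µM, limit read from the data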
APP 5'UTR act – activates APP 5'UTR luciferase reporter. SH-SY5Y APP 5'UTR luciferase reporter, luminescence; zero percent = DMSO vehicle wells. activation, % at 2 µM. 190,000 tested, 1% active;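 active = activation above a set limit, based on mean plus 3 SD of controls, cut at about 140% in these data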
STAT1 act – STAT1 signaling activation | NIH 3T3 STAT1-luciferase reporter, IFN-gamma, luminescence; 100% = IFN-gamma alone, no compound | activation (% of control), % at 5.5 µM | 200,000 tested, 2.6% active;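 active = activation above the screen-wide mean activation plus 3 SD, cut at about 130% in these data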;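 also: raw ratio to IFN-gamma control signal so 100% means no change and 0% no light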
* hit, by the source's call; nt = no result given.

SMILES	NF-kB expr up	FLuc act counter	Pf gametocyte	FLuc inhib CS	APP 5'UTR act	STAT1 act
O=C(NCCCN1CCOCC1)c1sc2cc(F)ccc2c1Cl	1.7	1.1	18	-7	13	109
COc1cc2[nH]c(=S)nc(Nc3ccc(NC(C)=O)cc3)c2cc1OC	1	1.1	-5	-8	-4	97
Cc1cccc(CSc2ccc(-c3ccco3)nn2)c1	1.6	0.7	-1	27	49	133*
COc1ccccc1/C=N/Nc1nncc2ccccc12	1.7	0.5	-34	48	37	150*
CCCS/C(N)=N/N=C/c1cc(C)ccc1O	11*	0.5	nt	50	150*	117
COc1n[nH]c(C(=O)Nc2nc3ccccc3s2)c1[N+](=O)[O-]	1.5	0.7	nt	28	17	134*
O=C(NCCc1ccccc1)c1ccncc1	2.2	1	nt	-5	33	130*
OCC1(CCc2ccccc2)CCN(Cc2cccn2-c2cccnc2)CC1	0.97	1	-11	-4	1	107
CC(=O)c1cccc(NC(=O)CCS(=O)(=O)c2cccc3nonc23)c1	0.94	1.1	4	-8	15	93
C=CCn1c(N/N=C/c2ccc(O)cc2)nc2ccccc2c1=O	2	0.2	4	82*	70	105
Cc1cc2[nH]c3c(c[n+](C)c4ccccc34)c2cc1C	1.1	1	6	0	-83	221*
CC1CC(C)(C)Nc2ccc(OC(=O)c3ccco3)cc21 (centres undefined)	2.2	0.4	nt	60*	-30	82
O=C(CCC1N=C2c3ccccc3N=C(SCC(=O)NCc3ccco3)N2C1=O)NCc1ccco1 (centres undefined)	0.96	1	-21	-3	12	90
CCOc1ccc(NC(=O)Cc2ccccc2)c([N+](=O)[O-])c1	1.6	1	-22	-1	-1	100
Brc1ccc(-c2cnc(-c3cccs3)o2)cc1	2.7	0.8	nt	17	89	143*
Cc1ccc(C2OC(=O)C=C2c2ccccc2)cc1 (centres undefined)	nt	nt	-9	nt	nt	nt
O=S(=O)(NCc1ccc(F)cc1)c1ccccc1Br	nt	nt	-23	nt	nt	nt
CCOC(=O)c1sc(NC(=O)c2ccccc2OC)nc1C	8*	0.4	nt	62*	153*	146*
Cc1ccc(NC(=O)C(=O)NCc2ccccn2)cc1	2.4	0.9	-25	6	27	134*
Cc1ccccc1C(=O)NNC(=O)c1ccoc1C	1.3	1	nt	-4	9	96
S=C(c1ccc(-c2cccc(Cl)c2)o1)N1CCOCC1	5.7*	0.7	10	27	141*	115
O=C1CCC([N+](=O)[O-])C(c2ccc(C(F)(F)F)cc2)N1 (centres undefined)	nt	nt	-9	nt	nt	nt
O=C(N/N=C/c1c(-c2ccccc2)[nH]c2ccccc12)c1cccnc1	nt	0.5	-2	45	32	107
Clc1ccc(-c2nnc(SCc3ccon3)o2)c(Cl)c1	9.7*	0.2	nt	78*	144*	141*
COc1ccc(N/C=C2\CCc3ccccc3C2=O)cc1	1.8	0.1	6	92*	156*	28
SMILES	NF-kB expr up	FLuc act counter	Pf gametocyte	FLuc inhib CS	APP 5'UTR act	STAT1 act
CC1(C)Cc2c(sc3nc(-c4cccs4)n(N)c(=O)c23)CO1	1.2	0.6	nt	40	52	138*
CCC(C)(c1nnnn1-c1c(C)cccc1C)N(N=O)c1ccccc1Cl (centres undefined)	1.1	1	-2	-2	17	95
c1ccc(NC2=NCCN2CCCC2CCCCC2)cc1	nt	nt	2	nt	nt	nt
O=C(O)/C=C\C(=O)Nc1ccccc1C#Cc1ccccc1	6.8*	1	7	-3	73	140*
COc1cccc(-c2nnc(-c3ccccc3NC(=O)c3ccc(C(C)(C)C)cc3)o2)c1	nt	nt	4	nt	nt	nt
N#Cc1ccc(N/N=C/c2cn(-c3ccccc3)nc2-c2ccccc2)c([N+](=O)[O-])c1	1	1	nt	5	-75	103
Nc1cccc(-c2nc3ccccc3s2)c1	5.9*	0.2	nt	76*	130	147*
O=C(O/N=C1\CCCc2ccccc21)c1ccc(F)cc1	1.5	0.1	-19	87*	15	127
Cc1ccc(C(=O)Nc2ccc3c(c2)CCC3)o1	7.8*	0.4	nt	55*	119	137*
O=C(COC(=O)C12CC3CC(CC(Br)(C3)C1)C2)N1CCOCC1	1.4	1.1	-25	-5	19	101
COc1cccc(C(=O)/C=C/Nc2ccc(NC(C)=O)cc2)c1	1.1	0.7	7	28	60	136*
Oc1c(C=Nc2cccc3cccnc23)sc2ccccc12	1.8	0.2	-3	82*	20	100
Cc1nn(-c2ccccc2)c(Cl)c1/C=N/NC(N)=O	nt	nt	-15	nt	nt	nt
O=C(/C=C/Sc1ccccc1)c1ccccc1	5.2*	0.1	-19	88*	18	112
Cc1nc2nc(SCC(=O)c3ccc([N+](=O)[O-])cc3)[nH]c2cc1Br	0.9	1.1	nt	-9	10	107
O=C(O)COn1c(-c2ccccc2)nc2ccc(Cl)cc21	1.7	0.3	13	68*	7	103
CCOc1ccc(-c2nc(-c3cccnc3)no2)cc1	6.8*	0.3	nt	71*	129	140*
COC(=O)c1cc(OC)c(OC)cc1NC(=O)CSc1nnnn1Cc1ccccc1	0.82	1	0	-3	2	102
CC(C)(C)n1ncc2c(=O)n(CC(=O)NCc3ccco3)cnc21	1.9	1	nt	4	70	127
COc1cc(NC(=O)c2cnn3c(C)cc(C)nc23)c(OC)cc1Cl	1	1.1	-25	-6	-10	105
Brc1ccc(N=Nc2ccc3ccccc3n2)cc1	nt	nt	-9	nt	nt	nt
CC12CCC(C(=O)Nc3nc4ccc(Br)cc4s3)(OC1=O)C2(C)C (centres undefined)	2.1	1	14	0	53	138*
COC(=O)CCCCCCCCC(=O)Nc1nc2ccccc2s1	1.1	1	nt	-2	-1	98
CCOC(=O)c1sc(NC(=O)c2cc3ccccc3o2)nc1C	2.6	0.5	-12	52*	116	142*
O=[N+]([O-])c1ccc(Cc2nnc(-c3ccccc3Cl)o2)cc1	3.6*	1	17	0	166*	97
O=C(Nc1cccnc1)c1cc(-c2ccc(F)cc2)on1	1.2	0.5	-31	54*	17	104
Cc1ccc(C(=O)NCCc2cccs2)cc1	1.8	0.1	-5	89*	83	45
CCC(=O)Nc1ccc2nc(C3CC3)n(Cc3ccc(C(C)(C)C)cc3)c(=O)c2c1	nt	nt	26	nt	nt	nt
CCC(=O)N1CCN(c2ccc(NC(=O)c3ccccc3)cc2)CC1	1.2	1.1	nt	-8	15	104
Cc1[nH]c2ccccc2c1N=Nc1cccc(C(=O)O)c1	4.1*	1.1	1	-6	83	147*
